Source: ChEMBL document CHEMBL4130623, “Discovery of Highly Potent Pinanamine-Based Inhibitors against Amantadine- and Oseltamivir-Resistant Influenza A Viruses” (J Med Chem, 2018)
Activity calls are given as the source filed them.

Key:
[1] = test system: Influenza A virus; test: Antiviral activity against Influenza A virus (A/Texas/04/2009(H1N1)) infected in human A549 cells assessed as reduction in plaque area after 3 days post infection by crystal violet-staining based assay; format: functional, organism-based; settings: A549, 72 h
Method in brief: (§1)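 A549 monolayers were infected at 0.01 MOI for 1 h at 37 °C, then washed twice with PBS. Cells were overlaid with 1% agar DMEM containing compound, 2 µg/mL trypsin and 0.3% BSA. Two to three days post-infection, monolayers were fixed and stained with 0.1% crystal violet.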

[2] = test system: Influenza A virus; test: Antiviral activity against Influenza A virus (A/duck/Guangdong/1/1996 (H7N3)) infected in MDCK cells assessed as reduction in virus-induced cytopathic effect after 48 hrs by microscopic analysis; format: functional, organism-based
Method in brief: (§2)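 MDCK monolayers (5×10^4 cells/well, grown 24 h) were rinsed twice, infected with 100 TCID50 virus for 2 h at 37 °C in 5% CO2, and the inoculum was removed. Two-fold serial compound dilutions in DMEM with 1.5 µg/mL trypsin were added and incubated 48 h at 34 °C. CPE percentage was scored by microscope and EC50 fitted by non-linear regression.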

[3] = test system: Influenza A virus; test: Antiviral activity against Influenza A virus (A/California/07/2009(H1N1)) infected in human A549 cells assessed as reduction in plaque area after 3 days post infection by crystal violet-staining based assay; format: functional, organism-based; settings: A549, 72 h; method in brief: as §1
[4] = test system: Influenza A virus; test: Antiviral activity against Influenza A virus (A/HK/68(H3N2)) infected in MDCK cells assessed as reduction in virus-induced cytopathic effect after 48 hrs by microscopic analysis; format: functional, organism-based; method in brief: as §2
[5] = test system: Influenza A virus; test: Antiviral activity against Influenza A virus (A/duck/HK/Y280/97 (H9N2)) infected in MDCK cells assessed as reduction in virus-induced cytopathic effect after 48 hrs by microscopic analysis; format: functional, organism-based; method in brief: as §2
[6] = test system: H3N2 subtype; test: Antiviral activity against Influenza A virus (A/Aichi/2/68 (H3N2)) infected in MDCK cells assessed as reduction in virus-induced cytopathic effect after 48 hrs by microscopic analysis; format: functional, organism-based; settings: A/Aichi/2/1968(H3N2); method in brief: as §2
[7] = test system: Influenza A virus; test: Antiviral activity against Influenza A virus (A/WSN/33 (H1N1)) infected in MDCK cells assessed as reduction in virus-induced cytopathic effect after 48 hrs by microscopic analysis; format: functional, organism-based; settings: A/WSN/1933(H1N1); method in brief: as §2
[8] = target: Hemagglutinin (Influenza A virus (A/Puerto Rico/8/1934(H1N1))) (UniProt P03452); test: Inhibition of Influenza A virus A/PR/8/34 HA1 domain assessed as reduction in virus-induced aggregation of chicken erythrocytes at 0.75 to 1500 uM incubated for 1 hr with virus followed by transfer of compound-virus preparation to chicken erythrocytes solution measured after 40 mins
Method in brief: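 Two-fold serial compound dilutions in PBS were mixed with an equal volume of virus and incubated 1 h. The mixture was added to an equal volume of fresh 0.5% chicken red blood cells in Alsever's solution. After 40 min at room temperature, erythrocyte aggregation was read visually.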

[9] = test system: Influenza A virus; test: Antiviral activity against Influenza A virus (A/PR/8/34 (H1N1)) infected in MDCK cells assessed as reduction in virus-induced cytopathic effect after 48 hrs by microscopic analysis; format: functional, organism-based; settings: A/Puerto Rico/8/1934(H1N1); method in brief: as §2
[10] = Cytotoxicity against MDCK cells assessed as change in cell morphology after 48 hrs by microscopic analysis; format: cell-based, Canis lupus familiaris; settings: dog
Method in brief: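 MDCK monolayers (5×10^4 cells/well, 24 h) were rinsed twice with PBS and exposed to two-fold serial compound dilutions in DMEM for 48 h. Wells were examined by microscope. The concentration giving minimal change in cell morphology was taken as the minimum cytotoxic concentration (MCC).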

[11] = test system: Influenza A virus; test: Antiviral activity against Influenza A virus (A/HK/68) by CCK-8 reagent based assay; format: functional, organism-based
[12] = target: Hemagglutinin (Influenza A virus (A/Puerto Rico/8/1934(H1N1))) (UniProt P03452); test: Inhibition of Influenza A virus A/PR/8/34 HA2-mediated hemolysis preincubated with virus for 30 mins followed by chicken red blood cells addition measured after 30 mins by spectrophotometric analysis
Method in brief: (§3)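 Virus (100 µL) was incubated with two-fold serial compound dilutions in PBS for 30 min at 37 °C. An equal volume of chicken red blood cells in citric acid-sodium citrate (pH 5.0) was added and incubated 30 min at 37 °C, then centrifuged at 400 × g. Supernatant absorbance was read at 540 nm, with mock-infected background subtracted. IC50 is the concentration giving 50% hemolysis inhibition. Two independent experiments were run.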

[13] = test system: Influenza A virus; test: Antiviral activity against Influenza A virus (A/PR/8/34 (H1N1)) infected in MDCK cells assessed as inhibition of virus yield dosed at 0 to 2 hrs post infection and measured after 24 hrs; format: functional, organism-based; settings: A/Puerto Rico/8/1934(H1N1)
Method in brief: (§4)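 Confluent MDCK cells were infected with 100 TCID50 virus and adsorbed 1 h at 4 °C (adsorption defined as -1 h), then washed. Compound at 10 µM was present only during the stated interval, then washed out with PBS. Cells were kept in medium with 1.5 µg/mL TPCK-trypsin at 37 °C. After 24 h, plates were freeze-thawed and supernatant yield was titrated by TCID50.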

[14] = test system: Influenza A virus; test: Antiviral activity against Influenza A virus (A/Guangzhou/GIRD/07/2009 (H1N1)) infected in MDCK cells assessed as reduction in virus-induced cytopathic effect after 48 hrs by microscopic analysis; format: functional, organism-based; method in brief: as §2
[15] = test system: Influenza A virus; test: Antiviral activity against Influenza A virus (A/WSN/33) by CCK-8 reagent based assay; format: functional, organism-based; settings: A/WSN/1933(H1N1)
[16] = target: Hemagglutinin (Influenza A virus (strain A/Aichi/2/1968 H3N2), UniProt P03437); test: (§5) Inhibition of Influenza A virus A/Aichi/2/68 (H3N2) HA2-mediated hemolysis preincubated with virus for 30 mins followed by chicken red blood cells addition measured after 30 mins by spectrophotometric analysis; parameters: species or system Influenza A virus (A/Aichi/2/1968(H3N2)); method in brief: as §3
[17] = target: Hemagglutinin (Influenza A virus (strain A/Aichi/2/1968 H3N2)) (UniProt P03437); test: as §5; settings: Influenza A virus (A/Aichi/2/1968(H3N2)); method in brief: as §3
[18] = test system: Influenza A virus; test: Antiviral activity against Influenza A virus (A/PR/8/34 (H1N1)) infected in MDCK cells assessed as inhibition of virus yield dosed at -1 to 2 hrs post infection and measured after 24 hrs; format: functional, organism-based; settings: A/Puerto Rico/8/1934(H1N1); method in brief: as §4

Chain of Hemagglutinin (Influenza A virus (A/Puerto Rico/8/1934(H1N1))) (P03452 whole entry, the tested form may be a part): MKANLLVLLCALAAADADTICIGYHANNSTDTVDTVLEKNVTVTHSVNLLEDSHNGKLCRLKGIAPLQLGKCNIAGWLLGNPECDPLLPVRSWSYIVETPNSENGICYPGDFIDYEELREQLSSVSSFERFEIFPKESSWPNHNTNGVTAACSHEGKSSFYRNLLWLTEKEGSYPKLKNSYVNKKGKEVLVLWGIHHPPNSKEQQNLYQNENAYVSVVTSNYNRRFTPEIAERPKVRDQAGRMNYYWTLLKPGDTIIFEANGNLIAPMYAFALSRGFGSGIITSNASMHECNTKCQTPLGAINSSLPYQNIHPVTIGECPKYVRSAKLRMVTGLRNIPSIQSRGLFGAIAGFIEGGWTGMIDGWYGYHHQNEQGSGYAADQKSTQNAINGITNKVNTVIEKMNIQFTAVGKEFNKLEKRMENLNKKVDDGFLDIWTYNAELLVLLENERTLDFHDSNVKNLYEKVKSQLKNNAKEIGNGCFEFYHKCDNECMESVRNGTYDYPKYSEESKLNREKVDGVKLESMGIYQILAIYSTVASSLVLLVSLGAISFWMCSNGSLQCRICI

Q: What does the source list for `C[C@@H]1C2CC(C[C@H]1NCc1sccc1C1CC1)C2(C)C` (single isomer, unassigned)?
A: EC50 [1]: 100 nM; EC50 [2]: 4580 nM; EC50 [3]: 340 nM; EC50 [4]: 5380 nM; EC50 [5]: 6790 nM; EC50 [6]: 4550 nM; EC50 [7]: 1480 nM; inhibition [8]: inactive; EC50 [9]: 2230 nM; MCC at 48 h [10]: 25 µM; Activity [11]: Active; inhibition [12]: Dose-dependent effect; inhibition [13]: Active; EC50 [14]: 300 nM; Activity [15]: Active; IC50 [16]: 1230 nM; inhibition [17]: Dose-dependent effect; inhibition [18]: Active
